Published values gathered from unrelated publications.
Protocols differ between the studies behind these lines.
Target: Mitogen-activated protein kinase kinase kinase 4 (MAP3K4, Homo sapiens, UniProt Q9Y6R4)

The remaining binding of N#Cc1ccccc1CSc1nnc2c(n1)[nH]c1ccccc12 is reported as 100% (binding; competition with immobilised ligand; 10 µM).
For C[C@@]1(Cc2ccc(C#N)cc2)C(=O)N(c2cc(Cl)cc(Cl)c2)c2ncc(C(=O)NC3(c4nc(C5CCC5)no4)CC3)n21, the remaining binding was 100% (cell-free assay; competition with immobilised ligand; 1 µM).
CN(C)c1ncc(F)c(-c2cnn3ncccc23)n1 has a remaining binding of 100% (binding; 1 µM).
CC(C)(C)c1ccc(-c2nc(CBr)nn2-c2cccc(O)c2)cc1 gave a remaining binding of 91% (cell-free assay; competition with immobilised ligand; 10 µM).
With CN(C)C(=O)Cn1cc(-c2nc(C3(c4ccc(-c5cnc(N)nc5)cc4)CC3)no2)cn1 the remaining binding was 92% (cell-free assay; competition with immobilised ligand; 1 µM).
For C=CC(=O)N1CCC(C(=O)NCC(=O)N2CCN(c3nc(-c4cnc(N)nc4C(F)F)nc(N4CCOCC4)n3)CC2)CC1, the remaining binding was 100% (binding; competition with immobilised ligand; 1 µM).
For CN(C)C(=O)Cn1cc(-c2nc([C@@](C)(c3ccc(-c4cnc(N)nc4)cc3)C3CC3)no2)cn1, the remaining binding was 91% (cell-free assay; competition with immobilised ligand; 1 µM).
The remaining binding of Cc1cnc(Nc2ccc(C(=O)N3CCC(N4CCCC4)CC3)cc2)nc1-c1cc2ccccc2s1 is reported as 32% (binding; competition with immobilised ligand; 1 µM).
C[C@@H]1CCN(c2nccc(-c3cnn4ncccc34)n2)C1 gave a remaining binding of 100% (binding; 1 µM).
For c1cncc(-c2cccc(Nc3nccc(NC4CCCCC4)n3)c2)c1, the remaining binding was 88% (binding; competition with immobilised ligand; 10 µM).
For F[C@@H]1CCN(c2nccc(-c3cnn4ncccc34)n2)C1, the remaining binding was 78% (binding; 1 µM).
COc1cnc(Nc2cccc(S(N)(=O)=O)c2)nc1N1CCN(c2ccccc2)CC1 has a remaining binding of 100% (binding; competition with immobilised ligand; 1 µM).
The remaining binding of N[C@@H]1CCN(c2nccc(-c3cnn4ncccc34)n2)C1 is reported as 100% (binding; 1 µM).
For C[C@@H](c1ccc(-n2cnc3c(N)ncnc32)cc1)N1CCc2nn(C)c(Cc3ccccc3)c2C1=O, the remaining binding was 100% (binding; competition with immobilised ligand; 0.1 µM).
With CCC(=O)N[C@H]1CC[C@@H](C(=O)N(C)c2ccc(-c3nc4ccccc4o3)cc2)C1 the remaining binding was 100% (cell-free assay; competition with immobilised ligand; 1 µM).
c1cnn2ncc(-c3ccnc(N4CCC45COC5)n3)c2c1 gave a remaining binding of 97% (binding; 1 µM).
For C[C@@H]1CN(c2cc(-c3n[nH]c4ccc(OC5(C)CC5)cc34)ncn2)C[C@H](C)O1, the remaining binding was 100% (cell-free assay; competition with immobilised ligand; 0.1 µM).
With O=C(c1ccc(Nc2ncc(Cl)c(-c3ccc(Cl)s3)n2)cc1)N1CCC(N2CCCC2)CC1 the remaining binding was 61% (binding; competition with immobilised ligand; 1 µM).
With CSc1cccnc1N1CCN(Cc2nc3ccccc3[nH]2)CC1 the remaining binding was 100% (cell-free assay; competition with immobilised ligand; 1 µM).
With O=C(NCCCN1CCOCC1)c1ccc(Nc2nccc(-c3cc4ccccc4s3)n2)cc1 the remaining binding was 68% (binding; competition with immobilised ligand; 1 µM).
The remaining binding of C[C@@H]1CN(c2ccc3ncc(-c4ccc5[nH]nc(C6CC6)c5c4)n3n2)C[C@H](C)O1 is reported as 100% (binding; competition with immobilised ligand; 0.5 µM).
C[C@H](c1ccnc(Nc2nc3ccc(-c4cc(N(C)C)ncn4)cc3[nH]2)c1)N1CCN(C(=O)CC(F)(F)F)CC1 gave a remaining binding of 96% (cell-free assay; competition with immobilised ligand; 0.1 µM).
With O=C(Nc1c[nH]nc1C(=O)NC1CCNCC1)c1cc(F)cc(F)c1 the remaining binding was 100% (binding; competition with immobilised ligand; 1 µM).
